Converted amounts (≈) assume the structure as drawn.
What was measured:
[1] = Elimination half life in Sprague-Dawley rat at 10 mg/kg, iv by LC-MS analysis; format: ADME, organism-based; parameters: dose 10 mg/kg, route intravenous; settings: in vivo, read-out: beta t1/2 (converted)
Summary of the method: (§1)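 Rats were dosed orally or by intravenous injection. For prodrugs, all parameters were based on the active parent antibacterial detected in plasma, and each prodrug dose was also given as an equivalent parent dose. Parameters were Cmax, Tmax, elimination T1/2, AUC from the concentration–time curve, clearance and oral bioavailability F.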

[2] = Cmax in Sprague-Dawley rat at 10 mg/kg, po by LC-MS analysis; format: ADME, organism-based; parameters: dose 10 mg/kg, route oral; settings: in vivo; summary of the method: as §1
[3] = Oral bioavailability in Sprague-Dawley rat at 10 mg/kg; format: ADME, organism-based; settings: Sprague-Dawley, in vivo; summary of the method: as §1
[4] = Clearance in Sprague-Dawley rat at 10 mg/kg, iv by LC-MS analysis; format: ADME, organism-based; parameters: dose 10 mg/kg, route intravenous; settings: in vivo; summary of the method: as §1
[5] = AUC in Sprague-Dawley rat at 10 mg/kg, iv by LC-MS analysis; format: ADME, organism-based; parameters: dose 10 mg/kg, route intravenous; settings: plasma
Summary of the method: (§2)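 Rats dosed orally or by intravenous injection. AUC is the area under the plasma concentration–time curve. For the prodrug entries, all PK values were based on the amount of the active parent antibacterial detected, not the administered prodrug.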

[6] = AUC in Sprague-Dawley rat at 10 mg/kg, po by LC-MS analysis; format: ADME, organism-based, Plasma; parameters: dose 10 mg/kg, route oral; settings: Sprague-Dawley, plasma; summary of the method: as §1
[7] = Elimination half life in Sprague-Dawley rat at 10 mg/kg, po by LC-MS analysis; format: ADME, organism-based; parameters: dose 10 mg/kg, route oral; settings: in vivo, read-out: beta t1/2 (converted); summary of the method: as §1
[8] = Tmax in Sprague-Dawley rat at 10 mg/kg, po by LC-MS analysis; format: ADME, organism-based; parameters: dose 10 mg/kg, route oral; settings: in vivo; summary of the method: as §1
[9] = Cmax in Sprague-Dawley rat at 15 mg/kg, po by LC-MS analysis; format: ADME, organism-based; parameters: dose 15 mg/kg, route oral; settings: in vivo; summary of the method: as §1
Enterococcus faecium [10] = assay: Ratio of linezolid MIC to compound MIC for linezolid-resistant Enterococcus faecium; format: functional
Summary of the method: (§3)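 Agar dilution per NCCLS, with linezolid tested alongside as control. Compounds were diluted 2-fold in sterile water, then 10-fold into Mueller–Hinton agar (final 16–0.03125 μg/mL). Strains (E. faecalis 3, E. faecium 3, S. aureus 3, S. epidermidis 1) were grown in MH broth at 35 °C for 8 h, adjusted to 0.5 McFarland, multipoint-inoculated, and incubated at 35 °C for 16 h. The ratio is linezolid MIC over compound MIC.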

Enterococcus faecalis [11] = assay: Ratio of linezolid MIC to compound MIC for linezolid-resistant Enterococcus faecalis; format: functional; summary of the method: as §3
[12] = system: Staphylococcus epidermidis; assay: Ratio of linezolid MIC to compound MIC for linezolid-resistant Staphylococcus epidermidis; format: functional; summary of the method: as §3
Staphylococcus aureus [13] = assay: Ratio of linezolid MIC to compound MIC for linezolid-resistant Staphylococcus aureus; format: functional; summary of the method: as §3
Enterococcus faecium [14] = assay: Antibacterial activity against linezolid-resistant Enterococcus faecium after 16 hrs by NCCLS agar dilution method; format: functional
Summary of the method: (§4)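 Agar dilution MIC. Stocks were 320 μg/mL in 50% aqueous DMSO, 2-fold serially diluted in sterile water, then diluted 10-fold into Mueller–Hinton agar to give 16–0.03125 μg/mL final. Organisms were grown in MH broth at 35 °C for 8 h and adjusted to 0.5 McFarland. They were spotted onto drug-containing plates with a multipoint inoculator and incubated at 35 °C for 16 h. Linezolid was the positive control.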

Enterococcus faecalis [15] = assay: Antibacterial activity against linezolid-resistant Enterococcus faecalis after 16 hrs by NCCLS agar dilution method; format: functional; summary of the method: as §4
[16] = system: Staphylococcus epidermidis; assay: Antibacterial activity against linezolid-resistant Staphylococcus epidermidis after 16 hrs by NCCLS agar dilution method; format: functional; summary of the method: as §4
Staphylococcus aureus [17] = assay: Antibacterial activity against linezolid-resistant Staphylococcus aureus after 16 hrs by NCCLS agar dilution method; format: functional; summary of the method: as §4
Staphylococcus aureus [18] = assay: Antibacterial activity against Staphylococcus aureus ATCC 29213 after 16 hrs by NCCLS agar dilution method; format: functional; settings: ATCC 29213, 16 h; summary of the method: as §4
Enterococcus faecalis [19] = assay: Antibacterial activity against Enterococcus faecalis after 16 hrs by NCCLS agar dilution method; format: functional
Summary of the method: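 Agar dilution MIC per NCCLS, 6 E. faecalis strains. Stock was 320 μg/mL in 50% water/DMSO, serially 2-fold diluted in sterile water, then 10-fold into Mueller–Hinton agar to give 16–0.03125 μg/mL final. Inocula came from MH broth cultures grown 8 h at 35 °C, adjusted to 0.5 McFarland and spotted by multipoint inoculator. Plates were read after 16 h at 35 °C.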

Streptococcus pneumoniae = assay: Antibacterial activity against penicillin-resistant Streptococcus pneumoniae after 16 hrs by NCCLS agar dilution method; format: functional; summary of the method: as §4
[20] = system: Staphylococcus epidermidis; assay: Antibacterial activity against methicillin-resistant Staphylococcus epidermidis after 16 hrs by NCCLS agar dilution method; format: functional; summary of the method: as §4
[21] = system: Staphylococcus epidermidis; assay: Antibacterial activity against methicillin-sensitive Staphylococcus epidermidis after 16 hrs by NCCLS agar dilution method; format: functional; summary of the method: as §4
Staphylococcus aureus [22] = assay: Antibacterial activity against methicillin-resistant Staphylococcus aureus after 16 hrs by NCCLS agar dilution method; format: functional; summary of the method: as §4
Staphylococcus aureus [23] = assay: Antibacterial activity against methicillin-sensitive Staphylococcus aureus after 16 hrs by NCCLS agar dilution method; format: functional; summary of the method: as §4
[24] = Oral bioavailability in Sprague-Dawley rat at 15 mg/kg; format: ADME, organism-based; settings: in vivo; summary of the method: as §1
[25] = Clearance in Sprague-Dawley rat at 5 mg/kg, iv by LC-MS analysis; format: ADME, organism-based; parameters: dose 5 mg/kg, route intravenous; settings: in vivo
Summary of the method: (§5)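 Rats received the compound by intravenous injection, with oral dosing run in parallel. Clearance (CLz) is reported in L/h/kg. Elimination half-life (T1/2) is reported in h and was taken from the plasma concentration–time profile.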

[26] = AUC in Sprague-Dawley rat at 5 mg/kg, iv by LC-MS analysis; format: ADME, organism-based; parameters: dose 5 mg/kg, route intravenous; settings: plasma; summary of the method: as §2
[27] = AUC in Sprague-Dawley rat at 15 mg/kg, po by LC-MS analysis; format: ADME, organism-based; parameters: dose 15 mg/kg, route oral; settings: plasma; summary of the method: as §2
[28] = Elimination half life in Sprague-Dawley rat at 5 mg/kg, iv by LC-MS analysis; format: ADME, organism-based; parameters: dose 5 mg/kg, route intravenous; settings: in vivo, read-out: beta t1/2 (converted); summary of the method: as §5
[29] = Tmax in Sprague-Dawley rat at 15 mg/kg, po by LC-MS analysis; format: ADME, organism-based; parameters: dose 15 mg/kg, route oral; settings: in vivo; summary of the method: as §1
[30] = Elimination half life in Sprague-Dawley rat at 15 mg/kg, po by LC-MS analysis; format: ADME, organism-based; parameters: dose 15 mg/kg, route oral; settings: in vivo, read-out: beta t1/2 (converted); summary of the method: as §1
[31] = biological target: Voltage-gated inwardly rectifying potassium channel KCNH2 (Homo sapiens, UniProt Q12809)
Chain of Voltage-gated inwardly rectifying potassium channel KCNH2 (Q12809 whole entry): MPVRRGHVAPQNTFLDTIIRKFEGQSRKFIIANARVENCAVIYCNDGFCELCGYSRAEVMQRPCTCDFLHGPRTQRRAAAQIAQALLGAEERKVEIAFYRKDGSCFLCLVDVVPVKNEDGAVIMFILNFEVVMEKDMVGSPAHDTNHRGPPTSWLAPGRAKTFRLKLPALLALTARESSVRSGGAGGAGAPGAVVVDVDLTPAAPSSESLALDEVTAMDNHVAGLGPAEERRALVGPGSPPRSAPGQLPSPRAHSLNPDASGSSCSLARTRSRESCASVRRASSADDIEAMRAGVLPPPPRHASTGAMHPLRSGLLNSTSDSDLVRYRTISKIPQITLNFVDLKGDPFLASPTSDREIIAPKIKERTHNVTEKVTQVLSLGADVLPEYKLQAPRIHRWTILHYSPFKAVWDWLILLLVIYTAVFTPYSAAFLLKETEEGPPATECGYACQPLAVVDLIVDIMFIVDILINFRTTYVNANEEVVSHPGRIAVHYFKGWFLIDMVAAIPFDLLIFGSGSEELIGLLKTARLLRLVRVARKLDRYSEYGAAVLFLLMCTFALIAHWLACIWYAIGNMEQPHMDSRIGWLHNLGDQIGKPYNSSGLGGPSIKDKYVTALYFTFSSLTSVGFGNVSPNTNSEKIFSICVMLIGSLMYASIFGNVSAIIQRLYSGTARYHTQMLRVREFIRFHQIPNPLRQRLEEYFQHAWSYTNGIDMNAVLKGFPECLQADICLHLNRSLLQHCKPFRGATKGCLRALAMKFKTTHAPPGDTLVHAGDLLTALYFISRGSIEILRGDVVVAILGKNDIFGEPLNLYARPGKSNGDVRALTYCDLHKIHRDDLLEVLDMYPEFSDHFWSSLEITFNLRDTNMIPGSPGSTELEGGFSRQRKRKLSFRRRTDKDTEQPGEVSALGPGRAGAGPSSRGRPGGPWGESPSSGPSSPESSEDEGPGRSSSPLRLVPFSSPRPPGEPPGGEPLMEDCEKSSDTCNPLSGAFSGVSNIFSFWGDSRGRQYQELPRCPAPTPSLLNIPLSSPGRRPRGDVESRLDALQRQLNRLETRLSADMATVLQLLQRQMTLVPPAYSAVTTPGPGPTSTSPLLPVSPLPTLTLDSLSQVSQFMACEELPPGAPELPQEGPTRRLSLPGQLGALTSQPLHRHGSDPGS

[32] = Aqueous solubility of the compound; settings: aqueous (not further specified)

Question: With `CN1C[C@@H](c2ccc(-c3ccc4c(c3)OC[C@H]3[C@H](COP(=O)(O)O)OC(=O)N43)cn2)OC1=O.N=C(N)NCCC[C@H](N)C(=O)O.N=C(N)NCCC[C@H](N)C(=O)O` as the compound, how does the half-life [1] read?
Answer: Its half-life is 9.43 h.

Question: And the Cmax [2]?
Answer: The Cmax was 170 ng/mL.

Question: What about the bioavailability [3] of the same compound?
Answer: The bioavailability was 34.8%.

Question: What about the clearance [4] of the same compound?
Answer: Its clearance is 56.2 mL/min/kg.

Question: And the AUC [5]?
Answer: Its AUC is 1440 ng·h/mL.

Question: And the AUC [6]?
Answer: Its AUC is 523 ng·h/mL.

Question: What about the half-life [7] of the same compound?
Answer: The half-life was 3.88 h.

Question: What about the Tmax [8] of the same compound?
Answer: The Tmax was 0.38 h.

Question: What does the source list for `CN1C[C@@H](c2ccc(-c3ccc4c(c3)OC[C@H]3[C@H](CO)OC(=O)N43)cn2)OC1=O`?
Answer: Cmax [9]: 809 ng/mL; Ratio (Enterococcus faecium [10]): 4; Ratio (Enterococcus faecalis [11]): 4; Ratio [12]: 4; Ratio (Staphylococcus aureus [13]): 4; MIC (Enterococcus faecium [14]): 2 µg/mL (≈ 5.03 µM); MIC (Enterococcus faecalis [15]): 2 µg/mL (≈ 5.03 µM); MIC [16]: 2 µg/mL (≈ 5.03 µM); MIC (Staphylococcus aureus [17]): 4 µg/mL (≈ 10.1 µM); MIC (Staphylococcus aureus [18]): 0.5 µg/mL (≈ 1.26 µM); MIC (Enterococcus faecalis [19]): 1 µg/mL (≈ 2.52 µM); MIC (Streptococcus pneumoniae): 0.5 µg/mL (≈ 1.26 µM); MIC [20]: 0.25 µg/mL (≈ 0.629 µM); MIC [21]: 0.25 µg/mL (≈ 0.629 µM); MIC (Staphylococcus aureus [22]): 0.5 µg/mL (≈ 1.26 µM); MIC (Staphylococcus aureus [23]): 0.5 µg/mL (≈ 1.26 µM); bioavailability [24]: 44.8%; clearance [25]: 53.7 mL/min/kg; AUC [26]: 1560 ng·h/mL; AUC [27]: 2170 ng·h/mL; half-life [28]: 2.51 h; Tmax [29]: 1 h; half-life [30]: 1.93 h; IC50 [31]: > 40 µM

Question: Which Cmax [9] does the source give for `O=C1OC(COP(=O)([O-])[O-])CN1c1ccc(-c2ccc3c(c2)OC[C@H]2[C@H](CO)OC(=O)N32)cn1.[Na+].[Na+]` (stereo partly specified) here?
Answer: The Cmax was 650 ng/mL.

Question: What about the half-life [1] of the same compound?
Answer: The half-life was 1 h.

Question: And the solubility [32]?
Answer: Its solubility is 534 mg/mL.

Question: What about the bioavailability [24] of the same compound?
Answer: Its bioavailability is 19.7%.

Question: And the clearance [4]?
Answer: Its clearance is 33.8 mL/min/kg.

Question: What about the AUC [5] of the same compound?
Answer: The AUC was 4000 ng·h/mL.

Question: What about the AUC [27] of the same compound?
Answer: The AUC was 1230 ng·h/mL.

Question: What about the Tmax [29] of the same compound?
Answer: The Tmax was 0.25 h.

Question: What about the half-life [30] of the same compound?
Answer: Its half-life is 1.61 h.

Reference: ChEMBL document CHEMBL2321795, “Solubility-driven optimization of (pyridin-3-yl) benzoxazinyl-oxazolidinones leading to a promising antibacterial agent” (J Med Chem, 2013)
